Data: ChEMBL document CHEMBL1139507, “Application of phosphoramidate pronucleotide technology to abacavir leads to a significant enhancement of antiviral potency” (J Med Chem, 2005)
Where “and” joins values, the source holds several entries; their conditions need not be identical. Equal values may be shown once.

Key:
HepG2 [1] = assay: Cytostatic concentration required to inhibit Hep G2 cell proliferation; type: functional; details: Homo sapiens
[2] = tested on: Human immunodeficiency virus 1; assay: Effective concentration against human immunodeficiency virus type 1 in CEM cells; type: functional, organism-based; details: Human immunodeficiency virus 1, CCRF-CEM
How it was run: (§1)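 HIV-1- and HIV-2-induced cytopathicity in CEM cell cultures, scored at day 4 by microscopic examination of virus-induced giant cell formation; EC50 = concentration inhibiting cytopathicity by 50%.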

[3] = tested on: Human immunodeficiency virus 1; assay: Effective concentration against human immunodeficiency virus type 1 in MT-4 cells; type: functional, organism-based, MT4
[4] = tested on: Human immunodeficiency virus 2; assay: Effective concentration against human immunodeficiency virus type 2 in CEM cells; type: functional, organism-based; details: Human immunodeficiency virus 2, CCRF-CEM; how it was run: as §1
[5] = tested on: Human immunodeficiency virus 2; assay: Effective concentration against human immunodeficiency virus type 2 in MT-4 cells; type: functional, organism-based; details: Human immunodeficiency virus 2, MT4
CCRF-CEM = assay: Cytostatic concentration required to inhibit CEM cell proliferation; type: functional; details: Homo sapiens
MT4 = assay: Cytostatic concentration required to inhibit MT-4 cell proliferation; type: functional, Homo sapiens
Hepatitis B virus [6] = assay: Effective concentration against HBV in Hep G2.2.15 cells; type: functional, organism-based, HepG2 2.2.15
How it was run: (§2)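 Anti-HBV activity assayed in HepG2 2.2.15 human hepatoma cells, which constitutively produce HBV; EC50 = 50% effective concentration.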

HepG2 [7] = assay: Cytostatic concentration required to inhibit Hep G2.2.15 cell proliferation; type: functional, Homo sapiens
How it was run: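 Growth inhibition of HepG2 2.2.15 human hepatoma cells (constitutively HBV-producing) measured; CC50 = 50% cytostatic concentration.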

Hepatitis B virus [8] = assay: Effective concentration againstHBV in Hep G2.2.15 cells; type: functional, organism-based, HepG2 2.2.15; how it was run: as §2
[9] = Human immunodeficiency virus 1, MT4
[10] = Hepatitis B virus, HepG2 2.2.15

Row | SMILES | CC50 (HepG2 [1]) | EC50 [2] | EC50 [3, 9] | EC50 [4] | EC50 [5] | CC50 (CCRF-CEM) | CC50 (MT4; Homo sapiens, MT4) | EC50 (Hepatitis B virus [6]; [10]) | CC50 (HepG2 [7]) | EC50 ([3]; mt4) | CC50 (MT4) | EC50 (Hepatitis B virus [8]; [10]) | EC50 (Hepatitis B virus [6]; hepg2 2.2.15) | EC50 (Hepatitis B virus [8]; hepg2 2.2.15)
1 | CC(C)OC(=O)[C@@H](C)NP(=O)(OC[C@@H]1C=C[C@H](n2cnc3c(NC4CC4)nc(N)nc32)C1)Oc1ccccc1 (some centres not stated) | 17000 nM | 50 nM | 200 nM | 50 nM | 260 nM | 13000 nM | 4600 nM | 550 nM | – | – | – | – | – | –
2 | COC(=O)C(C)(C)NP(=O)(OC[C@@H]1C=C[C@H](n2cnc3c(NC4CC4)nc(N)nc32)C1)Oc1ccccc1 (some centres not stated) | 5500 nM | 67 nM | 140 nM | 64 nM | 110 nM | > 130000 nM | 8100 nM | 19 nM | – | – | – | – | – | –
3 | COC(=O)CNP(=O)(OC[C@@H]1C=C[C@H](n2cnc3c(NC4CC4)nc(N)nc32)C1)Oc1ccccc1 (some centres not stated) | 58000 nM | 1800 nM | 7200 nM | 2000 nM | 5400 nM | > 56000 nM | 8500 nM | 1000 nM | – | – | – | – | – | –
4 | COC(=O)[C@@H](C)NP(=O)(OC[C@@H]1C=C[C@H](n2cnc3c(NC4CC4)nc(N)nc32)C1)Oc1ccccc1 (stereo in doubt; 3a,b) | 17000 nM | 50 nM | – | 50 nM | 260 nM | 13000 nM | – | – | 17000 nM | 200 nM and 37 nM | 4300 nM and 4600 nM | 550 nM | 550 nM | –
5 | C[C@@H](NP(=O)(OC[C@@H]1C=C[C@H](n2cnc3c(NC4CC4)nc(N)nc32)C1)Oc1ccccc1)C(=O)OC(C)(C)C (some centres not stated) | 11000 nM | 3700 nM | 6600 nM | 6000 nM | 3400 nM | 8600 nM | 2100 nM | 5000 nM | – | – | – | – | – | –
6 | COC(=O)[C@@H](C)NP(=O)(OC[C@@H]1C=C[C@H](n2cnc3c(NC4CC4)nc(N)nc32)C1)Oc1ccccc1 (stereo in doubt; 3b) | – | – | – | – | – | – | – | – | 35000 nM | 110 nM | 4000 nM | – | 1500 nM | –
7 | COC(=O)[C@H](C)NP(=O)(OC[C@@H]1C=C[C@H](n2cnc3c(NC4CC4)nc(N)nc32)C1)Oc1ccccc1 (some centres not stated) | 52000 nM | 1400 nM | 3400 nM | 4500 nM | 4100 nM | 46000 nM | 4500 nM | 1300 nM | – | – | – | – | – | –
8 | CCOC(=O)[C@@H](C)NP(=O)(OC[C@@H]1C=C[C@H](n2cnc3c(NC4CC4)nc(N)nc32)C1)Oc1ccccc1 (stereo in doubt; 6a,b) | – | – | – | – | – | – | – | – | 18000 nM | 15.5 nM | 4600 nM | – | – | –
9 | CCOC(=O)[C@@H](C)NP(=O)(OC[C@@H]1C=C[C@H](n2cnc3c(NC4CC4)nc(N)nc32)C1)Oc1ccccc1 (stereo in doubt; 6) | 18000 nM | 70 nM | – | 61 nM | 210 nM | 12000 nM | – | 350 nM | – | 200 nM | 8600 nM | – | – | –
10 | COC(=O)[C@@H](C)NP(=O)(OC[C@@H]1C=C[C@H](n2cnc3c(NC4CC4)nc(N)nc32)C1)Oc1ccccc1 (stereo in doubt; 3a) | – | – | – | – | – | – | – | – | 10000 nM | 27 nM | 1000 nM | – | – | 400 nM
11 | CCOC(=O)[C@@H](C)NP(=O)(OC[C@@H]1C=C[C@H](n2cnc3c(NC4CC4)nc(N)nc32)C1)Oc1ccccc1 (stereo in doubt; 6b) | – | – | – | – | – | – | – | – | 35000 nM | 140 nM | 5000 nM | – | 270 nM | –
12 | CCOC(=O)[C@@H](C)NP(=O)(OC[C@@H]1C=C[C@H](n2cnc3c(NC4CC4)nc(N)nc32)C1)Oc1ccccc1 (stereo in doubt; 6a) | – | – | – | – | – | – | – | – | 7500 nM | 15.5 nM | 950 nM | – | 200 nM | –
